Data from ChEMBL document CHEMBL3045665, “Synthesis and in vitro antiproliferative activity of novel (4-chloro- and 4-acyloxy-2-butynyl)thioquinolines” (2011).
≈ marks a conversion by molar mass, not a printed value.

What was measured:
Type in all cases: functional
[1] = test system: B16; assay: Antiproliferative activity against Mus musculus (mouse) B16 cells after 72 hr; conditions: B16, 72 h, read-out: ID50 (the source's name)
Procedure, shortened: (§1)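 Cells in opti-MEM with 2 mM glutamine, streptomycin, penicillin and 5% FCS at 37°C and 5% CO2. Plated at 10^4 cells/well 24 h before treatment, then exposed 72 h to 0.1–100 µg/ml (1 mg/ml stock in 10% DMSO, diluted in medium). Cells fixed with cold 50% TCA, stained with 0.4% SRB, dye extracted in 10 mM Tris, OD 540 nm. ID50 versus untreated control. Triplicates, 3–5 experiments.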

[2] = test system: CCRF-CEM; assay: Antiproliferative activity against Homo sapiens (human) CCRF-CEM cells after 72 hr; conditions: read-out: ID50 (the source's name)
Procedure, shortened: (§2)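 Leukemia cells were grown in suspension in opti-MEM with 2 mM glutamine, antibiotics and 5% FCS (37°C, 5% CO2) and seeded at 10^4 cells/well 24 h beforehand. They were exposed 72 h to 0.1–100 µg/ml (1 mg/ml stock in 10% DMSO). MTT was added for the final 3–4 h, followed by SDS/DMF lysis for 24 h and OD at 570 nm. ID50 is relative to untreated control; triplicates, 3–5 experiments.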

[3] = Antiproliferative activity against Homo sapiens (human) SW707 cells after 72 hr; conditions: SW707, 72 h, read-out: ID50 (the source's name); procedure, shortened: as §1
[4] = test system: P388; assay: Antiproliferative activity against Mus musculus (mouse) P388 cells after 72 hr; conditions: P388, 72 h, read-out: ID50 (the source's name); procedure, shortened: as §2
[5] = test system: T47D; assay: Antiproliferative activity against Homo sapiens (human) T47D cells after 72 hr; conditions: read-out: ID50 (the source's name); procedure, shortened: as §1

Row | SMILES | IC50 [1] | IC50 [2] | IC50 [4] | IC50 [5] | IC50 [3]
1 | CSc1cnc2ccccc2c1[Se]CC#CCOC(=O)/C=C/c1ccccc1 | 3.1 µg/mL (≈ 6.85 µM) | 17.8 µg/mL (≈ 39.3 µM) | 43.9 µg/mL (≈ 97 µM) | 4.3 µg/mL (≈ 9.5 µM) | 4.7 µg/mL (≈ 10.4 µM)
2 | CSc1cnc2ccccc2c1SCC#CCCl | 16.9 µg/mL (≈ 57.5 µM) | 2.5 µg/mL (≈ 8.51 µM) | 2.7 µg/mL (≈ 9.19 µM) | 3.9 µg/mL (≈ 13.3 µM) | 3.7 µg/mL (≈ 12.6 µM)
3 | CCOC(=O)OCC#CCSc1c(SC)cnc2ccccc12 | 5.5 µg/mL (≈ 15.8 µM) | 13.2 µg/mL (≈ 38 µM) | 34.7 µg/mL (≈ 99.9 µM) | 34.2 µg/mL (≈ 98.4 µM) | 33.1 µg/mL (≈ 95.3 µM)
4 | C#CCSc1cnc2ccccc2c1[Se]CC#CCCl | 7.1 µg/mL (≈ 19.5 µM) | 1.8 µg/mL (≈ 4.93 µM) | 0.8 µg/mL (≈ 2.19 µM) | 0.4 µg/mL (≈ 1.1 µM) | 3.2 µg/mL (≈ 8.77 µM)
5 | CSc1cnc2ccccc2c1[Se]CC#CCCl | 3.5 µg/mL (≈ 10.3 µM) | 1.7 µg/mL (≈ 4.99 µM) | 0.4 µg/mL (≈ 1.17 µM) | 0.7 µg/mL (≈ 2.05 µM) | 3.2 µg/mL (≈ 9.39 µM)
6 | CSc1cnc2ccccc2c1[Se]CC#CCOC(=O)c1ccccc1 | 2.1 µg/mL (≈ 4.92 µM) | 1.9 µg/mL (≈ 4.46 µM) | 3.5 µg/mL (≈ 8.21 µM) | 2.2 µg/mL (≈ 5.16 µM) | 3.6 µg/mL (≈ 8.44 µM)
7 | OCC#CCSc1cnc2ccccc2c1[Se]CC#CCCl | 3.8 µg/mL (≈ 9.63 µM) | 2.6 µg/mL (≈ 6.59 µM) | 2 µg/mL (≈ 5.07 µM) | 1.7 µg/mL (≈ 4.31 µM) | 3.3 µg/mL (≈ 8.36 µM)
8 | OCC#CCSc1cnc2ccccc2c1SCC#CCCl | 43.4 µg/mL (≈ 125 µM) | 3.3 µg/mL (≈ 9.49 µM) | 5.1 µg/mL (≈ 14.7 µM) | 5.3 µg/mL (≈ 15.2 µM) | 19.8 µg/mL (≈ 56.9 µM)
9 | CSc1cnc2ccccc2c1[Se]CC#CCOC(=O)c1ccccc1C(=O)O | 3.1 µg/mL (≈ 6.59 µM) | 4 µg/mL (≈ 8.5 µM) | 19.1 µg/mL (≈ 40.6 µM) | 3.2 µg/mL (≈ 6.8 µM) | 3.7 µg/mL (≈ 7.87 µM)
10 | C#CCSc1cnc2ccccc2c1SCC#CCCl | 52.8 µg/mL (≈ 166 µM) | 2.9 µg/mL (≈ 9.12 µM) | 3 µg/mL (≈ 9.44 µM) | 5.8 µg/mL (≈ 18.2 µM) | 12.9 µg/mL (≈ 40.6 µM)
11 | CSc1cnc2ccccc2c1SCC#CCOC(=O)/C=C/c1ccccc1 | 9.4 µg/mL (≈ 23.2 µM) | 18.1 µg/mL (≈ 44.6 µM) | – | 71.9 µg/mL (≈ 177 µM) | 66.6 µg/mL (≈ 164 µM)

Now from value to compound, other results behind:

Row | IC50 [1] | IC50 [2] | IC50 [4] | IC50 [5] | SMILES | IC50 [3]
12 | 17.8 µg/mL (≈ 46.9 µM) | 22.2 µg/mL (≈ 58.5 µM) | – | – | CSc1cnc2ccccc2c1SCC#CCOC(=O)c1ccccc1 | –
13 | 53.8 µg/mL (≈ 131 µM) | – | – | – | O=C(O)c1ccccc1C(=O)OCC#CCSc1cnc2ccccc2c1Cl | –
14 | 11.4 µg/mL (≈ 28.9 µM) | 15.4 µg/mL (≈ 39.1 µM) | 32.8 µg/mL (≈ 83.3 µM) | 22.8 µg/mL (≈ 57.9 µM) | O=C(/C=C/c1ccccc1)OCC#CCSc1cnc2ccccc2c1Cl | 48.8 µg/mL (≈ 124 µM)
15 | 18.1 µg/mL (≈ 42.7 µM) | 14.5 µg/mL (≈ 34.2 µM) | 35 µg/mL (≈ 82.6 µM) | 36.1 µg/mL (≈ 85.2 µM) | CSc1cnc2ccccc2c1SCC#CCOC(=O)c1ccccc1C(=O)O | 28.1 µg/mL (≈ 66.3 µM)
16 | 14.7 µg/mL (≈ 34.2 µM) | 50.9 µg/mL (≈ 118 µM) | – | – | C#CCSc1cnc2ccccc2c1SCC#CCOC(=O)/C=C/c1ccccc1 | –
17 | 4 µg/mL (≈ 14.2 µM) | 3.7 µg/mL (≈ 13.1 µM) | 13.4 µg/mL (≈ 47.5 µM) | 3.2 µg/mL (≈ 11.3 µM) | ClCC#CCSc1cnc2ccccc2c1Cl | 3.3 µg/mL (≈ 11.7 µM)
